Values after ≈ are worked out from the molar mass of the structure shown.
Tests used:
Pseudomonas aeruginosa [1] = assay: Antibacterial activity against Pseudomonas aeruginosa PA7; type: functional
How it was run: (§1)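 MIC in µg/ml against P. aeruginosa strains with fully functioning efflux pumps. PAO1 is wild type and efflux pump competent.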

Pseudomonas aeruginosa [2] = assay: Antibacterial activity against quinolone-resistant Pseudomonas aeruginosa PA3060; type: functional
How it was run: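 MIC (µg/ml) against quinolone-resistant P. aeruginosa PA-3060, run alongside efflux-competent strains PAO1 and PA-7 and the multi-efflux-pump knockout PA-3919. Some analogs were tested as racemates.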

[3] = Lipophilicity, log D of the compound at pH 7.4; type: physicochemical; details: buffer
Pseudomonas aeruginosa [4] = assay: Antibacterial activity against multi efflux pump knock out Pseudomonas aeruginosa PA3919; type: functional
How it was run: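 MIC in µg/ml against P. aeruginosa PA-3919, which lacks multiple efflux pumps. The strain is used to tell whether a compound is a substrate of these pumps.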

[5] = biological target: T1, UDP-3-O-acyl-N-acetylglucosamine deacetylase (Pseudomonas aeruginosa, UniProt B5ATN6); assay: Inhibition of Pseudomonas aeruginosa LpxC
T1 sequence (B5ATN6 whole entry): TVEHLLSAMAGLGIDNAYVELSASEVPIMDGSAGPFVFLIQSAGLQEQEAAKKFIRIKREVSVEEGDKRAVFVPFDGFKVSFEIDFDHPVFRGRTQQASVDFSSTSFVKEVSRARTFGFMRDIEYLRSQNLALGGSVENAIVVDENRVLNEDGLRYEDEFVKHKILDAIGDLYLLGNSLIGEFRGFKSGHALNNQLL

Pseudomonas aeruginosa [6] = assay: Antibacterial activity against Pseudomonas aeruginosa PAO1; type: functional; how it was run: as §1
Pseudomonas aeruginosa [7] = assay: Antibacterial activity against Pseudomonas aeruginosa; type: functional
Escherichia coli = assay: Antibacterial activity against Escherichia coli; type: functional
Klebsiella pneumoniae = assay: Antibacterial activity against Klebsiella pneumoniae; type: functional
Acinetobacter baumannii = assay: Antibacterial activity against Acinetobacter baumannii; type: functional
[8] = Fraction unbound in human plasma; type: ADME, cell-free

SMILES | MIC (Pseudomonas aeruginosa [1]) [µg/mL] | MIC (Pseudomonas aeruginosa [2]) [µg/mL] | logD [3] | MIC (Pseudomonas aeruginosa [4]) [µg/mL] | IC50 [5] [nM] | MIC (Pseudomonas aeruginosa [6]) [µg/mL] | MIC90 (Pseudomonas aeruginosa [7]) [µg/mL] | MIC90 (Escherichia coli) [µg/mL] | MIC90 (Klebsiella pneumoniae) [µg/mL] | MIC90 (Acinetobacter baumannii) [µg/mL] | fraction unbound [8]
C[C@@](CCc1ccc(-c2ccccc2)cc1)(C(=O)NO)S(C)(=O)=O | 1 (≈ 2.88 µM) | 1 (≈ 2.88 µM) | 2.24 | – | – | – | – | – | – | – | –
C[C@@](CCn1ccc(-c2ccccc2)cc1=O)(C(=O)NO)S(C)(=O)=O | 1 (≈ 2.74 µM) | 2 (≈ 5.49 µM) | 0.8 | 0.06 (≈ 0.165 µM) | – | – | – | – | – | – | –
C[C@@](CCn1cc(-c2cccc(Cl)c2Cl)nn1)(C(=O)NO)S(C)(=O)=O | 4 (≈ 9.82 µM) | 4 (≈ 9.82 µM) | – | < 0.06 | 1.95 | 2 (≈ 4.91 µM) | – | – | – | – | –
COc1ccc(-c2cn(CC[C@](C)(C(=O)NO)S(C)(=O)=O)nn2)c(Cl)c1 | 8 (≈ 19.9 µM) | 8 (≈ 19.9 µM) | – | 0.125 (≈ 0.31 µM) | 4.71 | 8 (≈ 19.9 µM) | – | – | – | – | –
C[C@@](CCn1cc(-c2cccc(F)c2F)nn1)(C(=O)NO)S(C)(=O)=O | 4 (≈ 10.7 µM) | 8 (≈ 21.4 µM) | – | 0.125 (≈ 0.334 µM) | 8.08 | 4 (≈ 10.7 µM) | – | – | – | – | –
COc1ccc(-c2cc(CC[C@](C)(C(=O)NO)S(C)(=O)=O)no2)c(F)c1 | 0.5 (≈ 1.29 µM) | 1 (≈ 2.59 µM) | – | 0.125 (≈ 0.323 µM) | 2.32 | 0.5 (≈ 1.29 µM) | – | – | – | – | –
COc1ccc(-c2cc(CC[C@](C)(C(=O)NO)S(C)(=O)=O)on2)c(F)c1 | 2 (≈ 5.18 µM) | 2 (≈ 5.18 µM) | 1.23 | < 0.06 | 4.4 | 1 (≈ 2.59 µM) | 4 (≈ 10.4 µM) | 4 (≈ 10.4 µM) | 8 (≈ 20.7 µM) | 32 (≈ 82.8 µM) | 0.072
COc1cccc(-c2cc(CC[C@](C)(C(=O)NO)S(C)(=O)=O)on2)c1F | 4 (≈ 10.4 µM) | 8 (≈ 20.7 µM) | – | < 0.06 | 5.32 | 2 (≈ 5.18 µM) | – | – | – | – | –
C[C@@](CCc1cc(-c2ccccc2)on1)(C(=O)NO)S(C)(=O)=O | 0.5 (≈ 1.48 µM) | 1 (≈ 2.96 µM) | 1.31 | < 0.06 | 0.511 | 0.5 (≈ 1.48 µM) | 2 (≈ 5.91 µM) | 4 (≈ 11.8 µM) | 32 (≈ 94.6 µM) | > 32 | 0.016
C[C@@](CCn1cc(-c2ccccc2)nn1)(C(=O)NO)S(C)(=O)=O | 2 (≈ 5.91 µM) | 4 (≈ 11.8 µM) | – | 0.03 (≈ 0.0887 µM) | 0.85 | 1 (≈ 2.96 µM) | – | – | – | – | –
C[C@@](CCn1cc(-c2ccccc2)cn1)(C(=O)NO)S(C)(=O)=O | 1 (≈ 2.96 µM) | 2 (≈ 5.93 µM) | 1.04 | 0.015 (≈ 0.0445 µM) | 1.61 | 0.5 (≈ 1.48 µM) | 4 (≈ 11.9 µM) | 32 (≈ 94.8 µM) | > 64 | > 256 | 0.048
C[C@@](CCc1cc(-c2ccccc2)no1)(C(=O)NO)S(C)(=O)=O | 1 (≈ 2.96 µM) | 2 (≈ 5.91 µM) | 0.99 | < 0.06 | 3.02 | 0.5 (≈ 1.48 µM) | 2 (≈ 5.91 µM) | 1 (≈ 2.96 µM) | 4 (≈ 11.8 µM) | > 32 | 0.013
C[C@@](CCn1cc(-c2ccc(Cl)cc2F)nn1)(C(=O)NO)S(C)(=O)=O | 1 (≈ 2.56 µM) | 1 (≈ 2.56 µM) | 1.34 | 0.008 (≈ 0.0205 µM) | 0.657 | 0.5 (≈ 1.28 µM) | 1 (≈ 2.56 µM) | 1 (≈ 2.56 µM) | 2 (≈ 5.12 µM) | > 32 | –
C[C@@](CCn1cc(-c2ccc(Cl)c(F)c2)nn1)(C(=O)NO)S(C)(=O)=O | 2 (≈ 5.12 µM) | 2 (≈ 5.12 µM) | – | 0.06 (≈ 0.154 µM) | 0.912 | 2 (≈ 5.12 µM) | – | – | – | – | –
COc1ccc(-c2cn(CC[C@](C)(C(=O)NO)S(C)(=O)=O)nn2)c(F)c1 | 2 (≈ 5.18 µM) | 4 (≈ 10.4 µM) | 1.36 | 0.06 (≈ 0.155 µM) | 1.2 | 2 (≈ 5.18 µM) | 4 (≈ 10.4 µM) | 16 (≈ 41.4 µM) | > 32 | > 32 | 0.085
Cc1ccc(-c2cn(CC[C@](C)(C(=O)NO)S(C)(=O)=O)nn2)cc1 | 4 (≈ 11.4 µM) | 8 (≈ 22.7 µM) | – | 0.125 (≈ 0.355 µM) | 1.39 | 2 (≈ 5.68 µM) | – | – | – | – | –
C[C@@](CCn1cc(-c2ccc(Cl)c(Cl)c2)nn1)(C(=O)NO)S(C)(=O)=O | 2 (≈ 4.91 µM) | 2 (≈ 4.91 µM) | – | < 0.06 | 1.67 | 1 (≈ 2.46 µM) | – | – | – | – | –
C[C@@](CCn1cc(-c2ccc(F)c(F)c2)nn1)(C(=O)NO)S(C)(=O)=O | 4 (≈ 10.7 µM) | 4 (≈ 10.7 µM) | – | 0.06 (≈ 0.16 µM) | 1.87 | 4 (≈ 10.7 µM) | – | – | – | – | –
CC(CCc1cc(-c2cccc(Cl)c2Cl)on1)(C(=O)NO)S(C)(=O)=O (racemic) | – | 2 (≈ 4.91 µM) | – | 0.06 (≈ 0.147 µM) | 2.66 | – | – | – | – | – | –
CC(CCc1cc(-c2cccc(F)c2)on1)(C(=O)NO)S(C)(=O)=O (racemic) | – | 4 (≈ 11.2 µM) | – | < 0.06 | 6.75 | – | – | – | – | – | –
CC(CCc1cc(-c2ccccc2F)on1)(C(=O)NO)S(C)(=O)=O (racemic) | 2 (≈ 5.61 µM) | 2 (≈ 5.61 µM) | – | 0.06 (≈ 0.168 µM) | 8.31 | 1 (≈ 2.81 µM) | – | – | – | – | –
Cc1ccc(-c2cc(CCC(C)(C(=O)NO)S(C)(=O)=O)on2)cc1 (racemic) | 2 (≈ 5.68 µM) | 2 (≈ 5.68 µM) | – | < 0.06 | 2.93 | 1 (≈ 2.84 µM) | – | – | – | – | –
CC(CCc1cc(-c2cccc(F)c2F)no1)(C(=O)NO)S(C)(=O)=O (racemic) | 2 (≈ 5.34 µM) | 4 (≈ 10.7 µM) | – | < 0.06 | 6.81 | 2 (≈ 5.34 µM) | – | – | – | – | –
CC(CCc1cn(-c2ccccc2)nn1)(C(=O)NO)S(C)(=O)=O (racemic) | 16 (≈ 47.3 µM) | 32 (≈ 94.6 µM) | – | 0.5 (≈ 1.48 µM) | 3 | 8 (≈ 23.6 µM) | – | – | – | – | –
CC(CCc1cnn(-c2ccccc2)c1)(C(=O)NO)S(C)(=O)=O (racemic) | 32 (≈ 94.8 µM) | 64 (≈ 190 µM) | – | 0.5 (≈ 1.48 µM) | 13.5 | 8 (≈ 23.7 µM) | – | – | – | – | –
CC(CCc1nnc(-c2ccccc2)[nH]1)(C(=O)NO)S(C)(=O)=O (racemic) | > 64 | > 64 | – | 64 (≈ 189 µM) | > 100 | > 64 | – | – | – | – | –
CC(CCc1nc(-c2ccccc2)no1)(C(=O)NO)S(C)(=O)=O (racemic) | 32 (≈ 94.3 µM) | > 64 | – | 0.5 (≈ 1.47 µM) | > 100 | 16 (≈ 47.1 µM) | – | – | – | – | –
CC(CCc1cc(-c2ccccc2)n[nH]1)(C(=O)NO)S(C)(=O)=O (racemic) | > 64 | > 64 | – | 4 (≈ 11.9 µM) | > 100 | > 64 | – | – | – | – | –
CC(CCn1ncc(-c2ccccc2)n1)(C(=O)NO)S(C)(=O)=O (racemic) | 32 (≈ 94.6 µM) | 64 (≈ 189 µM) | – | 0.5 (≈ 1.48 µM) | > 100 | 32 (≈ 94.6 µM) | – | – | – | – | –

Reference: ChEMBL document CHEMBL2163274, “Heterocyclic methylsulfone hydroxamic acid LpxC inhibitors as Gram-negative antibacterial agents” (Bioorg Med Chem Lett, 2012)
